S100A4 inh HTS: inhibitors of S100A4-myosin IIA peptide binding, primary screen, biochemical, fluorescence polarization, TAMRA-MyoIIA peptide; inhibition, % at 10.7 µM; 0.14% of 360,000 active; AID 652163, 2013;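 active = mean inhibition of at least 70% across replicates, with every replicate also reaching that level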
Target sequence (P26447 whole entry, looked up): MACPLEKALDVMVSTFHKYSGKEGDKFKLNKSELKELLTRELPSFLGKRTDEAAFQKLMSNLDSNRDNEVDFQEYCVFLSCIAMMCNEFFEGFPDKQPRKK
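System – human S100A4 monomer protein, biochemical binding assay · Buffer or medium – Calcium-containing HEPES buffer, pH 7.2 · Timing – 5 min between mix addition and reading · Also added – TAMRA-labelled myosin IIA heavy-chain peptide probe, 5 nM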
rRNA inh HTS: reduced GFP signal of wild-type E. coli, primary screen, bacterial rRNA inhibitor project, GFP/RFP fluorescence, OD600, single point; 1.6% of 350,000 active; E. coli WT GFP vs humanized-ribosome RFP mutants, 24 h; active compounds read low; DMSO median 0, no signal -100; GFP signal change (wild-type ribosome), % (no concentration beside the values);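 active = significant combined selectivity score with lowered wild-type GFP, culture density cut under 30%, mutant RFP and density less affected; inactive = any of these conditions unmet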
ERAP1 inh: human ERAP1 aminopeptidase inhibitors, primary screen, biochemical, single point, plate reader; Endoplasmic reticulum aminopeptidase 1 (Homo sapiens), Q9NZ08; recombinant ERAP1, Leu-AMC fluorescence, 60 min; inhibition, % at 10.7 µM; 0.15% of 340,000 active; AID 652197, 2013;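 active = mean replicate inhibition of at least 30%, or all replicates individually reaching that 30% level; inactive = mean below 30% and not every replicate reaching it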;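 also: 0% = neutral control wells and 100% = L-leucinethiol positive control wells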
SIRT5 block: SIRT5 desuccinylase inhibitors, primary screen, biochemical, fluorescence imaging, single point, set 5. Purified SirT5, succinyl-peptide AMC, trypsin-coupled fluorescence. inhibition, % at 15 µM. NAD-dependent protein deacylase sirtuin-5, mitochondrial (Homo sapiens), Q9NXA8. 1.1% of 330,000 active; in the data active = inhibition above about 15%
Target sequence (Q9NXA8 whole entry, looked up): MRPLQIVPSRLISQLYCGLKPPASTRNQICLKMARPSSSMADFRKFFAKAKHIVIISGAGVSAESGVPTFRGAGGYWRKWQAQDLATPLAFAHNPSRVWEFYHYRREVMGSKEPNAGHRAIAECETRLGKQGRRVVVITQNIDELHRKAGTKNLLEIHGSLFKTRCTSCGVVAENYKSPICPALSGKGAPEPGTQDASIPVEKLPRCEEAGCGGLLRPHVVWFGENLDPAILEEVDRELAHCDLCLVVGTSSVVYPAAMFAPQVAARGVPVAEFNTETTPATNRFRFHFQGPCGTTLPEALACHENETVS
F508del corr: F508del CFTR correction, initial screen, CFBE line, single point; CFBE cells, YFP halide quenching; stimulated with forskolin plus potentiator P3; % fluorescence drop versus neutral controls; activity (quench increase), % at 7.58 µM; 0.36% of 350,000 active; AID 720511, 2013;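 active = mean added fluorescence quench of at least 8% versus neutral control, with both replicates also reaching 8%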;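 also: cells transiently co-express mutant CFTR-F508del with the halide-sensitive YFP; corrector assay measuring rescue of mutant channel to the surface after 24 h compound exposure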
* hit, by the source's call; / = not tested or not shown. This is a sample that favours compounds with a hit; in the whole collection about 3.1% have one here.

SMILES | S100A4 inh HTS | rRNA inh HTS | ERAP1 inh | SIRT5 block | F508del corr
O=C(CC1SC(N2CCCCC2)=NC1=O)Nc1cccc(C(=O)NCc2ccc(F)cc2)c1 (stereo unspecified) | -6 | 2 | 0 | 1 | -4
CSc1ncnc2c1ncn2CCCNc1ccc(C)c(C)c1 | 1 | -26* | -3 | -4 | -3
Cc1ccc(Cl)cc1N1CCN(S(=O)(=O)c2ccc3[nH]c(=O)c(=O)[nH]c3c2)CC1 | -7 | -29* | 2 | 1 | 1
CCOC(=O)C1CCc2c(ccc3ccccc23)N1CCC#N (stereo unspecified) | 5 | -32 | -1 | 35* | 2
CCN(CC)c1ccc(N=Cc2ccccc2[N+](=O)[O-])cc1 | -7 | -32* | 0 | -2 | /
COc1ccc(S(=O)(=O)N(C)C[C@H]2Oc3ccc(NC(=O)Cn4cnnn4)cc3CC(=O)N([C@@H](C)CO)C[C@@H]2C)cc1 | -1 | 2 | -2 | -1 | -2
Nc1cc2sc(-c3ccc(C(=O)O)cc3)nc2cc1Cl | -1 | -33* | -28 | -17 | -1
O=C(C1CCCC1)N1C[C@H]2[C@@H](c3ccccc31)[C@@H](CO)N2C(=O)c1cccnc1 | 0 | 7 | -2 | -2 | 0
Cc1ccc(COc2ccccc2-c2cc(C(=O)N/N=C/c3cccnc3)[nH]n2)cc1 | 3 | -5 | 0 | -6 | 9.7*
O=C(C[C@@H]1CC[C@@H](NC(=O)Cc2ccccn2)[C@@H](CO)O1)NCCCN1CCOCC1 | 13 | 2 | -5 | 15* | -2
O=C(Cc1coc2ccc3ccccc3c12)NC1CCCc2ccccc21 (stereo unspecified) | -9 | -18 | -1 | 1 | 4
COc1cccc(CNC(=O)C[C@H]2CC[C@H]3[C@@H](COc4ccc(NS(=O)(=O)c5ccccc5F)cc4C(=O)N3C)O2)c1 | 0 | -4 | -3 | 3 | -1
COC1CCCN(Cc2c(C(=O)N3CCc4ccccc4C3)nc3ccc(Cl)cn23)C1 (stereo unspecified) | -5 | -1 | 2 | -1 | -4
COc1cc(SC)ccc1C(=O)Nc1c(C)cccc1C | 10 | -27 | 1 | 2 | -2
COc1ccc(C)cc1NC(=O)CSCc1ccccc1C | 3 | -22 | 1 | 1 | -1
CC(=O)Nc1cccc(NC(=O)CSc2ccc(-c3cccnc3)nn2)c1 | -13 | -26* | -3 | -4 | 0
COc1ccc(N/C(N)=N/c2nc(C)cc(C)n2)c(OC)c1 | 4 | 11 | -2 | 1 | 5
COCCOC(=O)N1C(=O)[C@@]2(c3cc(C#CCCO)ccc31)[C@H](c1ccccc1OCCO)N1[C@H](c3ccccc3)[C@H](c3ccccc3)OC(=O)[C@H]1[C@@H]2C(=O)N1CCN(c2ncccn2)CC1 | 0 | / | -2 | 19* | -3
Cc1noc(NS(=O)(=O)c2ccc(NC(=O)CSc3nc4c(cc3C#N)CCCC4)cc2)c1C | 5 | -25* | / | / | 0
C[C@H](CO)N1C[C@H](C)[C@H](CN(C)Cc2ccc3c(c2)OCO3)Oc2c(NS(C)(=O)=O)cccc2C1=O | -9 | 6 | 0 | -2 | -2
O=C(CN1C(=O)C2C3C=CC(C3)C2C1=O)Nc1ccc(F)cc1 (stereo unspecified) | 1 | 7 | -2 | -5 | /
COCC(=O)N1CC2(CN(Cc3ccc(OC)cc3)C2)c2c([nH]c3cc(OC)ccc23)[C@H]1CO | 4 | 0 | -4 | -1 | 2
O=[N+]([O-])c1cc(-c2nnc(N3CCOCC3)c3ccccc23)ccc1N1CCOCC1 | -5 | -35* | -1 | 0 | 2
O=C(CC(c1ccccc1)c1ccccc1O)N1CCCC1 (stereo unspecified) | -2 | -1 | -1 | 0 | /
COc1ccc(-c2csc(NC(=O)CC(NC(C)=O)c3ccccc3)n2)cc1OC (stereo unspecified) | 1 | -28* | 0 | -1 | 1
CCOC(=O)c1cc(OC(=O)c2ccccc2Br)n(-c2ccccc2)n1 | -2 | -6 | -1 | 13 | -1
C[C@H](CO)N1C[C@H](C)[C@H](CN(C)C)Oc2cc(-c3cccc(F)c3)ccc2S1(=O)=O | -1 | 2 | -1 | -16 | 1
